Where “and” joins values, the source holds several entries; their conditions need not be identical. Identical values can stand only once. Calls of active or inactive are those of the source.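 Rule for the calls: active = compound needing at most 10 µM to cut the imipenem dose that stops bacterial growth fourfold; inactive = the rest.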
Columns and labels:
[1] = growth inhibition synergy, Acinetobacter plus imipenem – strain YMC07/8/B3323, clinical isolate, powder samples, late-stage follow-up (AID 624096); conditions: VIM-2 Acinetobacter YMC07/8/B3323 growth with imipenem, OD590; measured here: max imipenem potentiation fold; stronger effect = higher value
Outline: (§1)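 Assay system: Acinetobacter cells in broth microdilution / Also added: imipenem in two-fold serial dilutions along plate columns / Dosing: test compound in two-fold serial dilutions along rows, checkerboard / Times: growth of at least 18 h, aerobic, 37 °C / Technique: OD590 turbidity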

[2] = system: VIM-2 Acinetobacter YMC07/8/B3323 growth with imipenem, OD590; experiment: as above
Outline: as §1

Row | SMILES | MIC [2] | fold potentiation [1]
1 | CC(C)(C)OC(=O)N1CCN(C(=O)CN2C(=O)/C(=C/c3c(Cl)ccc(Cl)c3Cl)SC2=S)CC1 | 6.25 µM | 16
2 | O=C(CN1C(=O)/C(=C/c2c(Cl)cccc2Cl)SC1=S)NN1CCN(C(=O)c2ccccc2)CC1 | 3.12 µM | 16
3 | O=C(O)CN1C(=O)/C(=C/c2ccc(F)cc2)SC1=S | > 50 µM (inactive) | –
4 | O=C(O)CN1C(=O)/C(=C/c2ccc(Cl)cc2)SC1=S | > 50 µM (inactive) | 2
5 | O=C(CN1C(=O)/C(=C/c2c(Cl)ccc(Cl)c2Cl)SC1=S)NN1CCNCC1 | 0.781 µM | 32
6 | Cc1cc(C)c(/C=C2\SC(=S)N(CC(=O)NN3CCN(C)CC3)C2=O)c(C)c1 | > 25 µM (inactive) | 4
7 | CN1CCN(NC(=O)CN2C(=O)/C(=C/c3c(C(F)(F)F)ccc(Cl)c3Cl)SC2=S)CC1 | 3.12 µM | 32
8 | Cc1cc(C)c(/C=C2\SC(=S)N(CC(=O)O)C2=O)c(C)c1 | > 50 µM (inactive) | –
9 | O=C(O)CN1C(=O)/C(=C/c2ccc([N+](=O)[O-])cc2)SC1=S | > 50 µM (inactive) | 2
10 | CN1CCN(NC(=O)CN2C(=O)/C(=C/c3c(Cl)ccc(C(F)(F)F)c3Cl)SC2=S)CC1 | 3.12 µM | 16
11 | CN1CCN(NC(=O)CN2C(=O)/C(=C/c3cccnc3)SC2=S)CC1 | > 50 µM (inactive) | 4
12 | CN1CCN(NC(=O)CN2C(=O)/C(=C/c3c(F)cccc3C(F)(F)F)SC2=S)CC1 | 3.12 µM | 2
13 | Cc1ccc(S(=O)(=O)N2CCN(NC(=O)CN3C(=O)/C(=C/c4c(Cl)cccc4Cl)SC3=S)CC2)cc1 | > 25 µM (inactive) | –
14 | O=C(O)CN1C(=O)/C(=C/c2c(F)c(F)c(F)c(F)c2F)SC1=S | > 50 µM (inactive) | 2
15 | CN1CCN(NC(=O)C(Cc2ccccc2)N2C(=O)/C(=C/c3c(Cl)ccc(Cl)c3Cl)SC2=S)CC1 (stereo unspecified) | 1.56 µM | 32
16 | CC(C)(C)OC(=O)N1CCN(NC(=O)CN2C(=O)/C(=C/c3c(Cl)ccc(Cl)c3Cl)SC2=S)CC1 | 0.781 µM | 16
17 | O=C(O)CN1C(=O)/C(=C/c2ccc3ccccc3n2)SC1=S | > 50 µM (inactive) | –
18 | CN1CCN(NC(=O)C(Cc2ccc(Cl)cc2)N2C(=O)/C(=C/c3c(Cl)ccc(Cl)c3Cl)SC2=S)CC1 (stereo unspecified) | 1.56 µM | 32
19 | O=C(O)CN1C(=O)/C(=C/c2ccccc2Br)SC1=S | > 50 µM (inactive) | 2
20 | CN1CCN(NC(=O)[C@H](Cc2ccccc2)N2C(=O)/C(=C/c3c(Cl)cccc3Cl)SC2=S)CC1 | > 25 µM (inactive) | 8

Row | SMILES | MIC [2] | fold potentiation [1]
21 | CN1CCN(NC(=O)CN2C(=O)/C(=C/c3c(F)cccc3Br)SC2=S)CC1 | > 50 µM (inactive) | 2
22 | CN1CCN(NC(=O)CN2C(=O)/C(=C/c3ccc(Cl)cc3)SC2=S)CC1 | > 50 µM (inactive) | –
23 | CN1CCN(NC(=O)CN2C(=O)/C(=C/c3c(F)cccc3F)SC2=S)CC1 | > 25 µM (inactive) | 4
24 | O=C(CN1C(=O)/C(=C/c2c(Cl)cccc2Cl)SC1=S)NN1CCN(S(=O)(=O)c2ccc(Cl)cc2)CC1 | > 50 µM (inactive) | 2
25 | CN1CCN(NC(=O)CN2C(=O)/C(=C/c3ccccc3Br)SC2=S)CC1 | > 50 µM (inactive) | 4
26 | CN1CCN(C(=O)CN2C(=O)/C(=C/c3c(Cl)ccc(Cl)c3Cl)SC2=S)CC1 | 1.56 µM and 0.781 µM | 16 and 32
27 | O=C(O)CN1C(=O)/C(=C/c2c(C(F)(F)F)ccc(Cl)c2Cl)SC1=S | 6.25 µM | 16
28 | CCOC(=O)/C=C1\SC(=S)N(CC(=O)O)C1=O | > 50 µM (inactive) | –
29 | C[N+]1(OS(C)(=O)=O)CCN(NC(=O)CN2C(=O)/C(=C/c3c(Cl)ccc(Cl)c3Cl)SC2=S)CC1 | 0.195 µM | 32
30 | O=C(CN1C(=O)/C(=C/c2c(Cl)ccc(Cl)c2Cl)SC1=S)N1CCN(c2ccccc2Cl)CC1 | > 50 µM (inactive) | –
31 | CN1CCN(NC(=O)CN2C(=O)/C(=C/c3ccc(F)cc3)SC2=S)CC1 | > 50 µM (inactive) | –
32 | CN1CCN(NC(=O)CN2C(=O)/C(=C/c3ccc4ccccc4n3)SC2=S)CC1 | > 50 µM (inactive) | –
33 | O=C(O)CN1C(=O)/C(=C/c2cccnc2)SC1=S | > 50 µM (inactive) | –
34 | CCOC(=O)/C=C1\SC(=S)N(CC(=O)NN2CCN(C)CC2)C1=O | > 50 µM (inactive) | 2
35 | CN1CCN(NC(=O)CN2C(=O)/C(=C/c3c(Cl)ccc(Cl)c3Cl)SC2=S)CC1 | 0.781 µM and 1.56 µM and 0.391 µM | 32 and 16
36 | CN1CCN(NC(=O)CN2C(=O)/C(=C/c3ccc([N+](=O)[O-])cc3)SC2=S)CC1 | > 50 µM (inactive) | –
37 | O=C(O)CN1C(=O)/C(=C/c2c(F)cccc2C(F)(F)F)SC1=S | > 25 µM (inactive) | 2
38 | CC(C)C(C(=O)NN1CCN(C)CC1)N1C(=O)/C(=C/c2c(Cl)ccc(Cl)c2Cl)SC1=S (stereo unspecified) | 1.56 µM | 32
39 | CN1CCN(NC(=O)CN2C(=O)/C(=C/c3c(F)c(F)c(F)c(F)c3F)SC2=S)CC1 | > 50 µM (inactive) | 2

Further lines, with some results ahead:

Row | MIC [2] | SMILES | fold potentiation [1]
40 | > 50 µM (inactive) | O=C(O)CN1C(=O)/C(=C/c2c(F)cccc2Br)SC1=S | 2
41 | 6.25 µM | O=C(CN1C(=O)/C(=C/c2c(Cl)cccc2Cl)SC1=S)NCc1ccncc1 | 16
42 | 12.5 µM (inactive) | O=C(O)CN1C(=O)/C(=C/c2c(Cl)cccc2Cl)SC1=S | 16
43 | 6.25 µM | CC(=O)N1CCN(NC(=O)CN2C(=O)/C(=C/c3c(Cl)cccc3Cl)SC2=S)CC1 | 32
44 | 3.12 µM | O=C(CN1C(=O)/C(=C/c2c(Cl)cccc2Cl)SC1=S)NN1CCNCC1 | 16
45 | 12.5 µM (inactive) | CCN(CC)OC(=O)CN1C(=O)/C(=C/c2c(Cl)cccc2Cl)SC1=S | 8
46 | > 50 µM (inactive) | O=C(CN1C(=O)/C(=C/c2c(Cl)cccc2Cl)SC1=S)Nc1cc([N+](=O)[O-])ccc1O | –
47 | 1.56 µM | O=C(CN1C(=O)/C(=C/c2c(Cl)ccc(Cl)c2Cl)SC1=S)NCc1ccccn1 | 16 and 32
48 | 6.25 µM | O=C(CN1C(=O)/C(=C/c2c(Cl)cccc2Cl)SC1=S)Nc1cccnc1 | 16
49 | 3.12 µM | CC(C)(C)OC(=O)N1CCN(NC(=O)CN2C(=O)/C(=C/c3c(Cl)cccc3Cl)SC2=S)CC1 | 16
50 | > 50 µM (inactive) | O=C(O)CN1C(=O)/C(=C/c2c(F)cccc2F)SC1=S | 2
51 | 3.12 µM | O=C(CN1C(=O)/C(=C/c2c(Cl)cccc2Cl)SC1=S)NN1CCCCC1 | 16
52 | 3.12 µM | O=C(CN1C(=O)/C(=C/c2c(Cl)ccc(Cl)c2Cl)SC1=S)NN1CCCCC1 | 16
53 | 3.12 µM | CN1CCN(NC(=O)CN2C(=O)/C(=C/c3c(F)cccc3Cl)SC2=S)CC1 | 32
54 | 6.25 µM | CC(C)N1CCN(NC(=O)CN2C(=O)/C(=C/c3c(Cl)cccc3Cl)SC2=S)CC1 | 32
55 | 1.56 µM | Cc1cc(C)n(NC(=O)CN2C(=O)/C(=C/c3c(Cl)cccc3Cl)SC2=S)c(=O)c1 | 32
56 | 6.25 µM | O=C(CN1C(=O)/C(=C/c2c(Cl)cccc2Cl)SC1=S)NCc1ccccn1 | 16
57 | 3.12 µM | O=C(CN1C(=O)/C(=C/c2c(Cl)cccc2Cl)SC1=S)NN1CCN(Cc2ccccc2)CC1 | –
58 | > 50 µM (inactive) | O=C(O)CN1C(=O)/C(=C/c2c(F)cccc2Cl)SC1=S | 2
59 | 6.25 µM | O=C(O)CN1C(=O)/C(=C/c2c(Cl)ccc(C(F)(F)F)c2Cl)SC1=S | 8
60 | 6.25 µM | O=C(O)CN1C(=O)/C(=C/c2c(Cl)ccc(Cl)c2Cl)SC1=S | 16
61 | 6.25 µM | CN1CCN(C(=O)CN2C(=O)/C(=C/c3c(Cl)cccc3Cl)SC2=S)CC1 | 16
62 | 3.12 µM and 6.25 µM | CN1CCN(NC(=O)CN2C(=O)/C(=C/c3c(Cl)cccc3Cl)SC2=S)CC1 | 32

Reference: PubChem BioAssay AID624096 (The Scripps Research Institute Molecular Screening Center, 2012)
